Source: ChEMBL document CHEMBL1150215, “Strychnogucines A and B, two new antiplasmodial bisindole alkaloids from Strychnos icaja” (J Nat Prod, 2001)

What was measured:
Plasmodium falciparum [1] = test: Antiplasmodial activity against chloroquine-sensitive Plasmodium falciparum F32-Tanzania by [3H]hypoxanthine uptake; format: functional, organism-based
How it was run: (§1)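 Asexual erythrocytic stages kept in continuous in vitro culture (Trager and Jensen method). Eight 4-fold dilutions per sample, final concentrations 20 μg/mL down to 0.0012 μg/mL, each tested in duplicate. Growth read as [³H]hypoxanthine incorporation (Desjardins method, Mirovsky modification).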

Plasmodium falciparum [2] = test: Antiplasmodial activity against chloroquine-resistant Plasmodium falciparum PFB Brazil by [3H]hypoxanthine uptake; format: functional, organism-based
How it was run: (§2)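 Continuous asexual erythrocytic P. falciparum culture (Trager and Jensen). Samples tested as eight 4-fold dilutions, final 20 µg/mL down to 0.0012 µg/mL, in duplicate. Growth read by [3H]hypoxanthine incorporation (Desjardins method, Mirovsky modification). IC50 given as mean ± standard deviation. Differences were tested by Student's t-test at p ≤ 0.05.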

Plasmodium falciparum [3] = test: Antiplasmodial activity against chloroquine-sensitive Plasmodium falciparum FCA 20 Ghana by [3H]hypoxanthine uptake; format: functional, organism-based
How it was run: as §1, with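 “modification). Results given as mean ± standard deviation; differences assessed by Student's t-test, p ≤ 0.05.” for “modification).”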

Plasmodium falciparum [4] = test: Antiplasmodial activity against chloroquine-resistant Plasmodium falciparum W2 Indochina by [3H]hypoxanthine uptake; format: functional, organism-based; how it was run: as §2
KB = test: Cytotoxicity against human KB cells by WST1 assay; format: cell-based
How it was run: (§3)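 Cells grown as in earlier work and exposed to samples in 96-well microplates. Viability read by colorimetric assay with the tetrazolium salt WST-1. Emetine and usambarensine base run as reference compounds. Results given as IC50 in μM.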

[5] = Selectivity index, ratio of IC50 for human KB cells to IC50 for chloroquine-resistant Plasmodium falciparum W2 Indochina; format: toxicity, cell-based; settings: KB cells versus Plasmodium falciparum W2 Indochina, read-out: Ratio IC50
How it was run: (§4)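 SI is cytotoxicity IC50 divided by antiplasmodial IC50. Cytotoxicity was measured on cultured KB cancer cells or WI38 human fibroblasts in microplates by WST-1 tetrazolium colorimetric assay, with emetine and usambarensine as references.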

[6] = Selectivity index, ratio of IC50 for human WI38 cells to IC50 for chloroquine-resistant Plasmodium falciparum W2 Indochina; format: toxicity, cell-based, WI-38; settings: WI38 cells versus Plasmodium falciparum W2 Indochina, read-out: Ratio IC50; how it was run: as §4
[7] = Selectivity index, ratio of IC50 for human WI38 cells to IC50 for chloroquine-sensitive Plasmodium falciparum FCA 20 Ghana; format: toxicity, cell-based, WI-38; settings: WI38 cells versus Plasmodium falciparum FCA 20 Ghana, read-out: Ratio IC50; how it was run: as §4
[8] = Selectivity index, ratio of IC50 for human KB cells to IC50 for chloroquine-sensitive Plasmodium falciparum FCA 20 Ghana; format: toxicity, cell-based; settings: KB cells versus Plasmodium falciparum FCA 20 Ghana, read-out: Ratio IC50; how it was run: as §4
[9] = Cytotoxicity against human WI38 cells by WST1 assay; format: cell-based; settings: WI-38; how it was run: as §3

C/C=C1/CN2[C@@H]([C@@H]3C(=O)N4c5ccccc5[C@@]56CCN7CC8=CCO[C@@H]3[C@@H]([C@H]45)[C@H]8C[C@H]76)C[C@@]34c5ccccc5N5C(=O)CC=C([C@H]1C[C@H]23)[C@H]54 [STRYCHNOGUCINE A]
IC50 (Plasmodium falciparum [1]): 4.81 µM | IC90 (Plasmodium falciparum [1]): 9.54 µM | IC50 (Plasmodium falciparum [2]): 3.2 µM | IC90 (Plasmodium falciparum [2]): 9.4 µM | IC50 (Plasmodium falciparum [3]): 2.31 µM | IC90 (Plasmodium falciparum [3]): 6.98 µM

CCN(CC)CCCC(C)Nc1ccnc2cc(Cl)ccc12 (stereo unspecified) [CHLOROQUINE]
IC90 (Plasmodium falciparum [1]): 0.063 µM | IC90 (Plasmodium falciparum [4]): 1.75 µM | IC90 (Plasmodium falciparum [2]): 1.54 µM | IC90 (Plasmodium falciparum [3]): 0.119 µM

C=C[C@H]1CN2CC[C@H]1C[C@H]2[C@H](O)c1ccnc2ccc(OC)cc12 [QUININE]
IC90 (Plasmodium falciparum [4]): 1.72 µM | IC90 (Plasmodium falciparum [3]): 1.91 µM

CC[C@H]1CN2CCc3cc(OC)c(OC)cc3[C@@H]2C[C@@H]1C[C@H]1NCCc2cc(OC)c(OC)cc21 [EMETINE]
IC50 (KB): 0.056 µM

C/C=C1/CN2CC[C@]34c5ccccc5N5C(=O)C([C@H]6C[C@]78c9ccccc9N9C(=O)C=C[C@@H]([C@H]97)[C@H]7C[C@@H]8N6C/C7=C/C)=C[C@H]([C@H]53)[C@H]1C[C@H]24 [SUNGUCINE]
selectivity ratio [5]: 0.6 | IC90 (Plasmodium falciparum [4]): 33.1 µM | selectivity ratio [6]: 0.6 | selectivity ratio [7]: 0.8 | selectivity ratio [8]: 0.8 | IC50 [9]: 6 µM | IC90 (Plasmodium falciparum [3]): 26.3 µM | IC50 (KB): 6.2 µM

C/C=C1/CN2CCc3c([nH]c4ccccc34)[C@@H]2C[C@@H]1Cc1nccc2c1[nH]c1ccccc12 [USAMBARENSINE]
selectivity ratio [5]: 36.6 | selectivity ratio [6]: 7.8 | selectivity ratio [7]: 3.1 | selectivity ratio [8]: 14.8 | IC50 [9]: 4.62 µM | IC50 (KB): 9.7 µM

OC(c1cc(C(F)(F)F)nc2c(C(F)(F)F)cccc12)C1CCCCN1 (stereo unspecified) [MEFLOQUINE]
IC90 (Plasmodium falciparum [1]): 0.354 µM | IC50 (Plasmodium falciparum [2]): 0.002 µM | IC90 (Plasmodium falciparum [2]): 0.006 µM

C/C=C1/CN2[C@@H](C3=C[C@@H]4[C@@H]5N(C3=O)c3ccccc3[C@@]53CCN5C/C(=C/CO)[C@@H]4C[C@H]53)C[C@@]34c5ccccc5N5C(=O)CC=C([C@H]1C[C@H]23)[C@H]54
selectivity ratio [5]: 116 | IC50 (Plasmodium falciparum [1]): 1.26 µM | IC90 (Plasmodium falciparum [1]): 5.35 µM | IC90 (Plasmodium falciparum [4]): 1.35 µM | IC50 (Plasmodium falciparum [2]): 0.431 µM | IC90 (Plasmodium falciparum [2]): 1.64 µM | selectivity ratio [6]: 120 | selectivity ratio [7]: 19.8 | selectivity ratio [8]: 19.1 | IC50 [9]: 16.8 µM | IC90 (Plasmodium falciparum [3]): 4.35 µM | IC50 (KB): 16.2 µM

O=C1C[C@@H]2OCC=C3CN4[C@@H](C5=C[C@@H]6[C@@H]7N(C5=O)c5ccccc5[C@@]75CCN7C/C(=C/CO)[C@@H]6C[C@H]75)C[C@]56c7ccccc7N1[C@H]5[C@@H]2[C@H]3C[C@H]46 [STRYCHNOGUCINE B]
selectivity ratio [5]: > 176 | IC50 (Plasmodium falciparum [1]): 0.51 µM | IC90 (Plasmodium falciparum [1]): 3.23 µM | IC50 (Plasmodium falciparum [2]): 0.202 µM | IC90 (Plasmodium falciparum [2]): 1.15 µM | selectivity ratio [6]: 182 | selectivity ratio [7]: 25.1 | selectivity ratio [8]: > 24.3 | IC50 [9]: 15.5 µM | IC90 (Plasmodium falciparum [3]): 3.79 µM | IC50 (KB): > 15 µM

C/C=C1/CN2[C@@H](C3=C[C@@H]4[C@@H]5N(C3=O)c3ccccc3[C@@]53CCN5C/C(=C/C)[C@@H]4C[C@H]53)C[C@@]34c5ccccc5N5C(=O)CC=C([C@H]1C[C@H]23)[C@H]54 [ISOSUNGUCINE]
selectivity ratio [5]: 34 | IC90 (Plasmodium falciparum [4]): 1.72 µM | selectivity ratio [6]: 34.7 | selectivity ratio [7]: 7 | selectivity ratio [8]: 6.8 | IC50 [9]: 9.2 µM | IC90 (Plasmodium falciparum [3]): 7.06 µM | IC50 (KB): 9 µM
